25 molecules from ChEMBL document CHEMBL1129426, “5-Lipoxygenase inhibitors: synthesis and structure-activity relationships of a series of 1-aryl-2H,4H-tetrahydro-1,2,4-triazin-3-ones” (J Med Chem, 1996) can be followed below.

Structures are written as SMILES.

A word on the IC50: it is the point on the concentration scale where inhibition reaches its midpoint. Usually Cmax stands for the peak of the concentration-time curve. The Tmax is the time at which the peak concentration occurs. In general, ED50 refers to the midpoint of the dose-response relation. High values mean weaker potency, low ones greater potency. By Inhibition is commonly meant the drop in the measured response relative to a control, in per cent. A lower Inhibition goes with a response near the control.

The target in one data set is T1, Polyunsaturated fatty acid 5-lipoxygenase (Homo sapiens, UniProt P09917).
T1 sequence (P09917 whole entry): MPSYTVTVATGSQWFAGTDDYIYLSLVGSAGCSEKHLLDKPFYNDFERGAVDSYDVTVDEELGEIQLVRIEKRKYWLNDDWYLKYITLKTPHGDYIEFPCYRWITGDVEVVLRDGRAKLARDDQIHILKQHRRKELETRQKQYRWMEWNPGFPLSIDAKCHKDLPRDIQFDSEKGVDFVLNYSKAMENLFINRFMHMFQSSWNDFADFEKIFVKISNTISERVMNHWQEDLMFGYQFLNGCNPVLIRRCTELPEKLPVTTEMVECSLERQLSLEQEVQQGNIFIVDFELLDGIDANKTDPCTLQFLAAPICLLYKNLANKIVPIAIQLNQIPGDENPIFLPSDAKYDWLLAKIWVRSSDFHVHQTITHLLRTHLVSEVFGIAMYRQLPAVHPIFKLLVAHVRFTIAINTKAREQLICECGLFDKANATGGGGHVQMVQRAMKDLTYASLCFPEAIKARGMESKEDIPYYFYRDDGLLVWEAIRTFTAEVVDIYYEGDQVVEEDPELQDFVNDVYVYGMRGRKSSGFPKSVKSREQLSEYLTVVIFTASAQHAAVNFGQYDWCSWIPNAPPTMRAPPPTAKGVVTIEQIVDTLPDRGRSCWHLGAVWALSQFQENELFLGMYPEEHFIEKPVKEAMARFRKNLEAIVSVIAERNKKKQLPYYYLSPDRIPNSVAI
As to the kind of experiment: In vitro 5-lipoxygenase inhibitory activity against calcium ionophore (A23187) induced LTB4 formation in human whole blood.
For `CC1CN(c2ccccc2)NC(=O)N1O` (configuration not stated), the IC50 came out at 13 µM.

Test system in the next data set: not listed separately
As to the kind of experiment: Plasma Cmax in rat (PO dose). The class given is ADME, organism-based. Also on record: route oral. The method in brief: (§1)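 Rats dosed by oral gavage at 200 µmol/kg. Tail-vein blood drawn at about 1 h intervals; plasma analysed by HPLC. Mean of data from two animals.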
Turning to `O=C1NCCN(c2cccc(F)c2)N1`, the highest level (Cmax) was 108 µM.

Take `O=C1NCCN(c2cccc(C(F)(F)F)c2)N1`: the highest level (Cmax) was 24 µM.

`COc1cccc(N2CCNC(=O)N2)c1` gave a Cmax of 72 µM.

`O=C1NCCN(c2cccc([N+](=O)[O-])c2)N1` gave a Cmax of 62 µM.

`Cc1ccc(N2CCNC(=O)N2)cc1` displayed a Cmax of 105 µM.

The molecule `CCc1cccc(N2CCNC(=O)N2)c1` registered a Cmax of 32 µM.

Turning to `Nc1cccc(N2CCNC(=O)N2)c1`, the Cmax came out at 95 µM.

In turn, `O=C1NCCN(c2nc3ccccc3s2)N1` had a Cmax of 123 µM.

For `O=C1NCCN(c2cnc3ccccc3c2)N1`, the maximum concentration (Cmax) was 58 µM.

`O=C1NCCN(c2ccnc3cc(Cl)ccc23)N1` yielded a peak concentration (Cmax) of 85 µM.

Take `Cc1cccc(N2CC(C)NC(=O)N2)c1` (configuration not stated): the peak concentration (Cmax) came out at 44 µM.

`Cc1cc(C)cc(N2CCNC(=O)N2)c1` registered a Cmax of 20 µM.

`CCCCC1CN(c2ccccc2)NC(=O)N1` (configuration not stated) displayed a Cmax of 8 µM.

Molecule `O=C1NCCN(c2cccc(Br)c2)N1` displayed a Cmax of 35 µM.

Test system in the next data set: not listed separately
Description: Plasma Tmax in rat (PO dose). The class given is ADME, organism-based. The method in brief:
as §1
As for `O=C1NCCN(c2cccc(F)c2)N1`, the Tmax is 1 h.

Regarding `O=C1NCCN(c2cccc(C(F)(F)F)c2)N1`, the Tmax turned out to be 4.1 h.

Consider `COc1cccc(N2CCNC(=O)N2)c1`, for which the Tmax was determined as 1.2 h.

For `O=C1NCCN(c2cccc([N+](=O)[O-])c2)N1`, the Tmax stood at 2 h.

With `Cc1ccc(N2CCNC(=O)N2)cc1`, the Tmax came out at 1.1 h.

With `CCc1cccc(N2CCNC(=O)N2)c1`, the time to peak (Tmax) turned out to be 1.1 h.

As to `Nc1cccc(N2CCNC(=O)N2)c1`, the Tmax is 1.1 h.

For `O=C1NCCN(c2nc3ccccc3s2)N1`, the Tmax amounted to 2 h.

Consider `O=C1NCCN(c2cnc3ccccc3c2)N1`, for which the Tmax amounted to 1 h.

As to `O=C1NCCN(c2ccnc3cc(Cl)ccc23)N1`, the Tmax is 4 h.

As to `Cc1cccc(N2CC(C)NC(=O)N2)c1` (configuration not stated), the Tmax was found to be 2.2 h.

Turning to `Cc1cc(C)cc(N2CCNC(=O)N2)c1`, the Tmax amounted to 4 h.

On to `CCCCC1CN(c2ccccc2)NC(=O)N1` (configuration not stated), for which the Tmax turned out to be 1 h.

Regarding `O=C1NCCN(c2cccc(Br)c2)N1`, the Tmax came to 4.2 h.

The next data set relates to Rattus norvegicus. As to the kind of experiment: In vivo inhibition of rat anaphylaxis leukotriene formation from peritoneal fluids, 1 hr after an oral dose of 200 uM/Kg. The class given is functional. The method in brief: (§2)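 Rats given 200 µmol/kg orally 1 h before antibody-antigen challenge inducing peritoneal leukotriene biosynthesis; LTE4 in peritoneal fluid measured. Mean of eight rats; percent inhibition versus control group mean; significance by one-way ANOVA with Tukey's multiple comparison.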
`CCc1cccc(N2CCNC(=O)N2)c1` displayed an ED50 of 24 mg/kg.

Another data set concerns the target T2, Polyunsaturated fatty acid 5-lipoxygenase (Rattus norvegicus, UniProt P12527).
T2 sequence (P12527 whole entry): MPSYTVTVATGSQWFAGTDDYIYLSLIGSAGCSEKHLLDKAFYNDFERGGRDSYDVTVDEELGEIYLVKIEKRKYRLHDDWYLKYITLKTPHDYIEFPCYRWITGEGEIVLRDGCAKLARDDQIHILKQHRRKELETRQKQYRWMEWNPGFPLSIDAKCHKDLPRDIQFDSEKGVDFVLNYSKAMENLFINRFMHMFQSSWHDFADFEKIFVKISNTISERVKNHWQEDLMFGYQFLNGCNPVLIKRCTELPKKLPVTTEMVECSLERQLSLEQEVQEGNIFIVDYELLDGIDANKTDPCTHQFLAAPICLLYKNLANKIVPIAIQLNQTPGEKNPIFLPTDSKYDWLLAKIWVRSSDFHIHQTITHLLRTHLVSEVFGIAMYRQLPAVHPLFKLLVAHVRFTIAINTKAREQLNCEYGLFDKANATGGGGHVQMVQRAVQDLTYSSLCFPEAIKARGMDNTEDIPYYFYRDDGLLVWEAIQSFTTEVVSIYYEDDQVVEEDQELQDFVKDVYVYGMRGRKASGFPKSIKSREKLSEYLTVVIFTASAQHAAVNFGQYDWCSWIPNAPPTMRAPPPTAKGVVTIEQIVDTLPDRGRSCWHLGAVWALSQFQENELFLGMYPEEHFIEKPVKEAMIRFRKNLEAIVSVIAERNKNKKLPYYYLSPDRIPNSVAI
Description: Inhibition of 5-lipoxygenase catalysis in rat basophilic leukemia (RBL) cells by measuring 5-HETE product formation. The class given is cell-based, RBL-1. The method in brief: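 Crude 20000g supernatant from sonicated rat basophilic leukemia cells used as 5-LO source; 5-HETE product formation measured.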
`O=C1NCCN(c2cccnc2)N1` returned an IC50 of 32 µM.

For the molecule `O=C1NCCN(c2cccc(O)c2)N1`, half-maximal inhibition (IC50) required 32 µM.

Molecule `COc1cccc(N2CCNC(=O)N2)c1` came in with an IC50 of 47 µM.

Consider `O=C1NCCN(c2cccc([N+](=O)[O-])c2)N1`, for which the IC50 was determined as 49 µM.

`Cc1ccc(N2CCNC(=O)N2)cc1` displayed a half-inhibitory concentration (IC50) of 300 µM.

In turn, `O=C1NCCN(c2nc3ccccc3o2)N1` came in with a concentration for half-maximal inhibition (IC50) of 32 µM.

On to `CN1CCN(c2ccccc2)NC1=O`, for which the IC50 came to 32 µM.

Consider `O=C1NCCN(c2ccncc2)N1`, for which it took 32 µM to reach half-maximal inhibition (IC50).

On to `Nc1cccc(N2CCNC(=O)N2)c1`, for which the concentration for half-maximal inhibition (IC50) was 178 µM.

Turning to `O=C1NCCN(c2nc3ccccc3s2)N1`, half-maximal inhibition (IC50) was put at 32 µM.

`CON1C(=O)NN(c2ccccc2)CC1C` (configuration not stated) showed an IC50 of 22 µM.

Molecule `O=C1NCCN(c2cnc3ccccc3c2)N1` registered an IC50 of 32 µM.

The molecule `CCN1CCN(c2ccccc2)NC1=O` came in with an IC50 of 32 µM.

Consider `O=C1NCCN(c2ccnc3cc(Cl)ccc23)N1`, for which half-maximal inhibition (IC50) was put at 32 µM.

Regarding `O=C1NCCN(c2cccc(-c3ccccn3)c2)N1`, inhibition was half-maximal at 30 µM (IC50).

Regarding `Cc1cccc(N2CC(C)NC(=O)N2)c1` (configuration not stated), inhibition was half-maximal at 1.3 µM (IC50).

The molecule `O=C1NN(c2ccccc2)CCN1Cc1ccccc1` displayed an IC50 of 8.3 µM.

Consider `O=C1NCCN(c2cccc(-c3ccncc3)c2)N1`, for which the IC50 amounted to 30 µM.

`CCCCC1CN(c2ccccc2)NC(=O)N1` (configuration not stated) yielded an IC50 of 1.5 µM.

`CC1CN(c2ccccc2)NC(=O)N1O` (configuration not stated): the IC50 was 6 µM.

The next data set has as its system Rattus norvegicus. As to the kind of experiment: In vivo inhibition of rat anaphylaxis LTE4 leukotriene formation from peritoneal fluids, 1 hr after an oral dose of 200 uM/kg. The class given is functional. The essentials:
as §2
As for `O=C1NCCN(c2cccc(F)c2)N1`, the Inhibition is on record as 38%.

As for `O=C1NCCN(c2cccc(C(F)(F)F)c2)N1`, the Inhibition worked out at 40%.

In turn, `COc1cccc(N2CCNC(=O)N2)c1` returned an Inhibition of 44%.

Consider `Cc1cccc(N2CC(C)NC(=O)N2)c1` (configuration not stated), for which the Inhibition was determined as 43%.

The molecule `Cc1cc(C)cc(N2CCNC(=O)N2)c1` came in with an Inhibition of 46%.

For `CCCCC1CN(c2ccccc2)NC(=O)N1` (configuration not stated), the Inhibition worked out at 42%.

`O=C1NCCN(c2cccc(Br)c2)N1` gave an Inhibition of 46%.
